Test results from ChEMBL document CHEMBL4828740, “Discovery of Quinoxaline-Based P1-P3 Macrocyclic NS3/4A Protease Inhibitors with Potent Activity against Drug-Resistant Hepatitis C Virus Variants” (J Med Chem, 2021).

Tests used:
Hepatitis C virus [1] = assay: Antiviral activity against HCV genotype 3a infected in human Huh7.5 cells incubated for 72 hrs by luciferase assay; assay type: functional, organism-based, Hepacivirus hominis; details: subtype 3a, Huh7.5, 72 h
How it was run: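 Huh7.5 cells stably harboring the GT-3a replicon S52/SG-Feo SHI, seeded at 8,000 cells/well. Cells lysed in 1X Passive Lysis Buffer and luciferase activity measured. EC50 taken from drug inhibition curves.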

Hepatitis C virus [2] = assay: Antiviral activity against HCV genotype 1b infected in human Huh7 cells incubated for 96 hrs by luciferase assay; assay type: functional, organism-based, Hepacivirus hominis; details: Huh-7, 96 h
How it was run: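 Con1 (GT-1b) luciferase reporter replicon carrying the H77 (GT-1a) NS3 protease region, either WT or with A156T or D168A introduced by megaprimer mutagenesis. Cured Huh7 cells grown in DMEM with 10% heat-inactivated FBS and 0.1 mM non-essential amino acids. Cells electroporated with replicon RNA and kept with serially diluted inhibitor.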

Hepatitis C virus [3] = assay: Antiviral activity against HCV genotype 1b harboring D168A mutant infected in human Huh7 cells incubated for 96 hrs by luciferase assay; assay type: functional, organism-based, Hepacivirus hominis; details: subtype 1b, Huh-7, 96 h
How it was run: (§1)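 Con1 (GT-1b) luciferase reporter replicon carrying the H77 (GT-1a) NS3 protease region, with the mutation introduced by megaprimer site-directed mutagenesis. Cured Huh7 cells were grown in DMEM with 10% heat-inactivated FBS and 0.1 mM non-essential amino acids, electroporated with replicon RNA transcripts, and kept with serially diluted inhibitor. EC50 was taken directly from the inhibition curves.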

Hepatitis C virus [4] = assay: Antiviral activity against HCV genotype 1b harboring A156T mutant infected in human Huh7 cells incubated for 96 hrs by luciferase assay; assay type: functional, organism-based, Hepacivirus hominis; details: subtype 1b, Huh-7, 96 h; how it was run: as §1
[5] = biological target: T1, Hepatitis C virus serine protease, NS3/NS4A (Hepatitis C virus, UniProt A3EZI9+D2K2A8); assay: Inhibition of HCV GT-1a NS3/4a protease using Ac-DE-D(Edans)-EE-Abu-c-[COO]-AS-K(Dabcy1)-NH2 preincubated for 1 hr followed by substrate addition; assay type: protein complex, Hepatitis C virus subtype 1a
[6] = biological target: T1, Hepatitis C virus serine protease, NS3/NS4A; assay: Inhibition of HCV GT-3a NS3/4a protease using Ac-DE-D(Edans)-EE-Abu-c-[COO]-AS-K(Dabcy1)-NH2 preincubated for 1 hr followed by substrate addition; assay type: protein-complex assay, Hepatitis C virus subtype 3a

Row | SMILES | EC50 (Hepatitis C virus [1]) [nM] | EC50 (Hepatitis C virus [2]) [nM] | EC50 (Hepatitis C virus [3]) [nM] | EC50 (Hepatitis C virus [4]) [nM] | Ki [5] [nM] | Ki [6] [nM]
1 | CC(C)(C)[C@@H]1NC(=O)O[C@@H]2CCC[C@H]2OC/C=C/C(F)(F)c2nc3ccccc3nc2O[C@@H]2C[C@@H](C(=O)N[C@]3(C(=O)NS(=O)(=O)C4(C)CC4)C[C@H]3C(F)F)N(C2)C1=O | 30 | 0.2 | 0.2 | – | – | –
2 | COc1ccc2nc(C)c(O[C@@H]3C[C@H]4C(=O)N[C@]5(C(=O)NS(=O)(=O)C6(C)CC6)C[C@H]5/C=C/CCCCC[C@H](NC(=O)O[C@H](C)C(F)(F)F)C(=O)N4C3)nc2c1 | 260 | 0.5 | 2.5 | 18 | 1.1 | 122
3 | COc1ccc2nc(C)c(O[C@@H]3C[C@H]4C(=O)N[C@]5(C(=O)NS(=O)(=O)C6(C)CC6)C[C@H]5/C=C/CCCCC[C@H](NC(=O)O[C@@H]5CCC[C@H]5F)C(=O)N4C3)nc2c1 | – | 0.4 | 43 | 12 | 2.3 | 216
4 | COc1ccc2nc(O[C@@H]3C[C@H]4C(=O)N[C@]5(C(=O)NS(=O)(=O)C6(C)CC6)C[C@H]5/C=C/CCCCC[C@H](NC(=O)OC(C)(C)C)C(=O)N4C3)c(C(F)(F)F)nc2c1 | – | 0.9 | 4.7 | 12 | 5.8 | 230
5 | COc1ccc2nc(C)c(O[C@@H]3C[C@H]4C(=O)N[C@]5(C(=O)NS(=O)(=O)C6(C)CC6)C[C@H]5/C=C/CCCCC[C@H](NC(=O)OC5C[C@@H]6C[C@@H]6C5)C(=O)N4C3)nc2c1 (stereo partly specified) | 900 | 0.1 | 0.5 | 5.3 | 0.5 | 39
6 | COc1ccc2nc(C)c(O[C@@H]3C[C@H]4C(=O)N[C@]5(C(=O)NS(=O)(=O)C6(C)CC6)C[C@H]5/C=C/CCCCC[C@H](NC(=O)OCC5(C(F)(F)F)CC5)C(=O)N4C3)nc2c1 | 330 | 0.1 | 1.4 | 5.6 | 0.9 | 230
7 | COc1ccc2nc(O[C@@H]3C[C@H]4C(=O)N[C@]5(C(=O)NS(=O)(=O)C6(C)CC6)C[C@H]5/C=C/CCCCC[C@H](NC(=O)O[C@@H](C)C5CC5)C(=O)N4C3)c(C(F)(F)F)nc2c1 | – | 3.3 | 18 | 18 | 10 | 412
8 | COc1ccc2nc(O[C@@H]3C[C@H]4C(=O)N[C@]5(C(=O)NS(=O)(=O)C6(C)CC6)C[C@H]5/C=C/CCCCC[C@H](NC(=O)O[C@@H](C)C(C)C)C(=O)N4C3)c(C(F)(F)F)nc2c1 | 1500 | 0.9 | 3.1 | 8.7 | 6.1 | 447
9 | COc1ccc2nc(O[C@@H]3C[C@H]4C(=O)N[C@]5(C(=O)NS(=O)(=O)C6(C)CC6)C[C@H]5/C=C/CCCCC[C@H](NC(=O)OC(C)(C)C(F)(F)F)C(=O)N4C3)c(C(F)(F)F)nc2c1 | 330 | 1 | 4.3 | 10 | 3.6 | 390
10 | COc1ccc2nc(O[C@@H]3C[C@H]4C(=O)N[C@]5(C(=O)NS(=O)(=O)C6(C)CC6)C[C@H]5/C=C/CCCCC[C@H](NC(=O)O[C@H](C)C(F)(F)F)C(=O)N4C3)c(C(F)(F)F)nc2c1 | – | 1.6 | 7.3 | 30 | 2.8 | 490
11 | COc1ccc2nc(O[C@@H]3C[C@H]4C(=O)N[C@]5(C(=O)NS(=O)(=O)C6(C)CC6)C[C@H]5/C=C/CCCCC[C@H](NC(=O)OC5CCC5)C(=O)N4C3)c(C(F)(F)F)nc2c1 | – | 1.8 | 50 | 9.6 | 8.5 | 870
12 | CCC(CC)OC(=O)N[C@H]1CCCCC/C=C/[C@@H]2C[C@@]2(C(=O)NS(=O)(=O)C2(C)CC2)NC(=O)[C@@H]2C[C@@H](Oc3nc4ccc(OC)cc4nc3C(F)(F)F)CN2C1=O | – | 4.1 | 17 | 85 | 4.6 | 840
13 | CCC(C)(C)OC(=O)N[C@H]1CCCCC/C=C/[C@@H]2C[C@@]2(C(=O)NS(=O)(=O)C2(C)CC2)NC(=O)[C@@H]2C[C@@H](Oc3nc4ccc(OC)cc4nc3C(F)(F)F)CN2C1=O | – | 1.5 | 11 | 10 | 2.7 | 240
14 | COc1ccc2nc(C)c(O[C@@H]3C[C@H]4C(=O)N[C@]5(C(=O)NS(=O)(=O)C6(C)CC6)C[C@H]5/C=C/CCCCC[C@H](NC(=O)OC5(C(F)(F)F)CCC5)C(=O)N4C3)nc2c1 | 310 | 0.3 | 25 | 5.9 | 1.5 | 96
15 | COc1ccc2nc(O[C@@H]3C[C@H]4C(=O)N[C@]5(C(=O)NS(=O)(=O)C6(C)CC6)C[C@H]5/C=C/CCCCC[C@H](NC(=O)OC5(C)CCC5)C(=O)N4C3)c(C(F)(F)F)nc2c1 | – | 1.6 | 58 | 26 | 4.9 | 283
16 | COc1ccc2nc(O[C@@H]3C[C@H]4C(=O)N[C@]5(C(=O)NS(=O)(=O)C6(C)CC6)C[C@H]5/C=C/CCCCC[C@H](NC(=O)OC5(C)CCCC5)C(=O)N4C3)c(C(F)(F)F)nc2c1 | – | 5.8 | 16 | 70 | 0.9 | 161
17 | COc1ccc2nc(O[C@@H]3C[C@H]4C(=O)N[C@]5(C(=O)NS(=O)(=O)C6(C)CC6)C[C@H]5/C=C/CCCCC[C@H](NC(=O)O[C@@H](C)C(F)(F)F)C(=O)N4C3)c(C(F)(F)F)nc2c1 | – | 5.6 | 18 | 75 | 7.7 | 580
18 | COc1ccc2nc(O[C@@H]3C[C@H]4C(=O)N[C@]5(C(=O)NS(=O)(=O)C6(C)CC6)C[C@H]5/C=C/CCCCC[C@H](NC(=O)OC5(C(F)(F)F)CCC5)C(=O)N4C3)c(C(F)(F)F)nc2c1 | 900 | 1.4 | 7.8 | 5.1 | 2 | 133
19 | COc1ccc2nc(O[C@@H]3C[C@H]4C(=O)N[C@]5(C(=O)NS(=O)(=O)C6(C)CC6)C[C@H]5/C=C/CCCCC[C@H](NC(=O)OC5CCCC5)C(=O)N4C3)c(C(F)(F)F)nc2c1 | – | 3.2 | 6.2 | 45 | 8.1 | 433
20 | COc1ccc2nc(O[C@@H]3C[C@H]4C(=O)N[C@]5(C(=O)NS(=O)(=O)C6(C)CC6)C[C@H]5/C=C/CCCCC[C@H](NC(=O)OCC5(C)CC5(F)F)C(=O)N4C3)c(C(F)(F)F)nc2c1 (stereo partly specified) | – | 2.7 | 8.5 | 130 | 2.1 | 336
21 | COc1ccc2nc(C)c(O[C@@H]3C[C@H]4C(=O)N[C@]5(C(=O)NS(=O)(=O)C6(C)CC6)C[C@H]5/C=C/CCCCC[C@H](NC(=O)OC(C)(C)C(F)(F)F)C(=O)N4C3)nc2c1 | 160 | 0.8 | – | 3.3 | 2.6 | 66
22 | COc1ccc2nc(O[C@@H]3C[C@H]4C(=O)N[C@]5(C(=O)NS(=O)(=O)C6(C)CC6)C[C@H]5/C=C/CCCCC[C@H](NC(=O)OC5CC5)C(=O)N4C3)c(C(F)(F)F)nc2c1 | – | 2 | 14 | 36 | 14 | 522
23 | COc1ccc2nc(O[C@@H]3C[C@H]4C(=O)N[C@]5(C(=O)NS(=O)(=O)C6(C)CC6)C[C@H]5/C=C/CCCCC[C@H](NC(=O)OC5(C(F)(F)F)CCCC5)C(=O)N4C3)c(C(F)(F)F)nc2c1 | 290 | 0.7 | 5.2 | 19 | 5.7 | 414
